According to ChEMBL document CHEMBL1136005 (J Med Chem, 2002):

Legend:
[1] = target: Platelet-derived growth factor receptor (Homo sapiens, UniProt P09619+P16234); assay: Concentration required for 50% inhibition against autophosphorylation of Platelet-derived growth factor receptor beta in intact cells using a two site ELISA; format: cell-based
[2] = Plasma concentration was determined after 1 hr at a dose 30 mg/kg administered orally to rat-5; format: ADME, organism-based; parameters: dose 30 mg/kg, route oral; conditions: po
Summary of the method: (§1)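 Sprague-Dawley rats, n=2 per compound, dosed orally at 30 mg/kg. Plasma drug concentration measured 1 and 8 h after dosing.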

[3] = Plasma concentration was determined after 1 hr at a dose 30 mg/kg administered orally to rat-6; format: ADME, organism-based; parameters: dose 30 mg/kg, route oral; conditions: po; summary of the method: as §1
[4] = Plasma concentration was determined after 8 hr at a dose 30 mg/kg administered orally to rat-6; format: ADME, organism-based; parameters: dose 30 mg/kg, route oral; conditions: po; summary of the method: as §1
[5] = Plasma concentration was determined after 8 hr at a dose 30 mg/kg administered orally to rat-5; format: ADME, organism-based; parameters: dose 30 mg/kg, route oral; conditions: po; summary of the method: as §1
[6] = Plasma concentration was determined after 1 hr at a dose 30 mg/kg administered orally to rat-2; format: ADME, organism-based; parameters: dose 30 mg/kg, route oral; conditions: po; summary of the method: as §1
[7] = Plasma concentration was determined after 8 hr at a dose 30 mg/kg administered orally to rat-1; format: ADME, organism-based; parameters: dose 30 mg/kg, route oral; conditions: po; summary of the method: as §1
[8] = Plasma concentration was determined after 8 hr at a dose 30 mg/kg administered orally to rat-2; format: ADME, organism-based; parameters: dose 30 mg/kg, route oral; conditions: po; summary of the method: as §1
[9] = Plasma concentration was determined after 1 hr at a dose 30 mg/kg administered orally to rat-1; format: ADME, organism-based; parameters: dose 30 mg/kg, route oral; conditions: po; summary of the method: as §1
[10] = Solubility in aqueous phosphate buffer (pH 7.4) at 20c was determined; format: physicochemical
[11] = Plasma concentration was determined after 8 hr at a dose 30 mg/kg administered orally to rat-13; format: ADME, organism-based; parameters: dose 30 mg/kg, route oral; conditions: po; summary of the method: as §1
[12] = Plasma concentration was determined after 8 hr at a dose 30 mg/kg administered orally to rat-14; format: ADME, organism-based; parameters: dose 30 mg/kg, route oral; conditions: po; summary of the method: as §1
[13] = Plasma concentration was determined after 1 hr at a dose 30 mg/kg administered orally to rat-13; format: ADME, organism-based; parameters: dose 30 mg/kg, route oral; conditions: po; summary of the method: as §1
[14] = Lipophilicity was reported; format: physicochemical; conditions: octanol/water
[15] = Plasma concentration was determined after 1 hr at a dose 30 mg/kg administered orally to rat-14; format: ADME, organism-based; parameters: dose 30 mg/kg, route oral; conditions: po; summary of the method: as §1
[16] = pharmacokinetic parameter was evaluated after oral administration of 30 mg/kg to rat; format: ADME, organism-based; parameters: dose 30 mg/kg, route oral; conditions: in vivo
Summary of the method: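 Sprague-Dawley rats, n=3, dosed orally at 30 mg/kg. Plasma drug concentrations were followed to derive Tmax (h), Cmax (µg/mL), T1/2 (h) and AUC0-∞ (µg h/mL).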

[17] = target: Fibroblast growth factor receptor (Homo sapiens, UniProt P22607+P11362+P22455+P21802); assay: Inhibition of Fibroblast growth factor receptor autophosphorylation; format: protein assay
[18] = target: T1, Receptor-type tyrosine-protein kinase FLT3 (Homo sapiens, UniProt P36888); assay: Inhibition of Flt3 autophosphorylation
T1 sequence (P36888 whole entry): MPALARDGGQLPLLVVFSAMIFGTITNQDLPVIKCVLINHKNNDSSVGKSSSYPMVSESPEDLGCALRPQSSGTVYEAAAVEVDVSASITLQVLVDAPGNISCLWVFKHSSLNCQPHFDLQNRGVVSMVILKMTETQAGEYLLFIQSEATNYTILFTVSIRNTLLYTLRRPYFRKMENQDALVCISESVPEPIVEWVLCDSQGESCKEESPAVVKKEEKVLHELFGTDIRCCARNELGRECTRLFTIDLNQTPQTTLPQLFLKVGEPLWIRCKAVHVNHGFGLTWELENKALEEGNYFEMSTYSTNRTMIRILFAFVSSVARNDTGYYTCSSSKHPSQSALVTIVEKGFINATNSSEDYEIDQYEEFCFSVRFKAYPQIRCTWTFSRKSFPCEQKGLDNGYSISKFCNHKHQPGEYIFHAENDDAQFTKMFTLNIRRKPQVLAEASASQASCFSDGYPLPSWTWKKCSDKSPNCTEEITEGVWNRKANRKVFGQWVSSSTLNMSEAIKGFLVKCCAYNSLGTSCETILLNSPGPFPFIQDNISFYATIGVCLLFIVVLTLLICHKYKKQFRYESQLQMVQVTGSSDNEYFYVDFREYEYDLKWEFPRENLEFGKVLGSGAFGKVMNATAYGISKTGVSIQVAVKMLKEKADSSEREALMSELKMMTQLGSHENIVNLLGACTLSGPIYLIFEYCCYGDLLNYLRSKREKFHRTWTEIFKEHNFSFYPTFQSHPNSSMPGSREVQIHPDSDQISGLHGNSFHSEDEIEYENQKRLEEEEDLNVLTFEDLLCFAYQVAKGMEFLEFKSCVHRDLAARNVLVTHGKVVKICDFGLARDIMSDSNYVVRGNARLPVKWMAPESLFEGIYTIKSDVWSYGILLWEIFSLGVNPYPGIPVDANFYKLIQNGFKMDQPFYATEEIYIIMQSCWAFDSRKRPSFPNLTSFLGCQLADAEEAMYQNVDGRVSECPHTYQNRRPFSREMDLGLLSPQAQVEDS

Protein kinase C (PKC) = assay: Inhibition of Protein kinase C; format: protein assay
Summary of the method: (§2)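 Substrate phosphorylation measured in an in vitro assay with purified enzyme; IC50 values in µmol/L.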

[19] = target: cAMP-dependent protein kinase (PKA) (Homo sapiens, UniProt P22694+P17612+P22612); assay: Inhibition of Protein kinase A (PKA); format: protein assay; summary of the method: as §2
[20] = target: Mast/stem cell growth factor receptor Kit (Homo sapiens, UniProt P10721); assay: Inhibition of Mast/stem cell growth factor receptor (c-kit) autophosphorylation
Sequence of Mast/stem cell growth factor receptor Kit (P10721 whole entry): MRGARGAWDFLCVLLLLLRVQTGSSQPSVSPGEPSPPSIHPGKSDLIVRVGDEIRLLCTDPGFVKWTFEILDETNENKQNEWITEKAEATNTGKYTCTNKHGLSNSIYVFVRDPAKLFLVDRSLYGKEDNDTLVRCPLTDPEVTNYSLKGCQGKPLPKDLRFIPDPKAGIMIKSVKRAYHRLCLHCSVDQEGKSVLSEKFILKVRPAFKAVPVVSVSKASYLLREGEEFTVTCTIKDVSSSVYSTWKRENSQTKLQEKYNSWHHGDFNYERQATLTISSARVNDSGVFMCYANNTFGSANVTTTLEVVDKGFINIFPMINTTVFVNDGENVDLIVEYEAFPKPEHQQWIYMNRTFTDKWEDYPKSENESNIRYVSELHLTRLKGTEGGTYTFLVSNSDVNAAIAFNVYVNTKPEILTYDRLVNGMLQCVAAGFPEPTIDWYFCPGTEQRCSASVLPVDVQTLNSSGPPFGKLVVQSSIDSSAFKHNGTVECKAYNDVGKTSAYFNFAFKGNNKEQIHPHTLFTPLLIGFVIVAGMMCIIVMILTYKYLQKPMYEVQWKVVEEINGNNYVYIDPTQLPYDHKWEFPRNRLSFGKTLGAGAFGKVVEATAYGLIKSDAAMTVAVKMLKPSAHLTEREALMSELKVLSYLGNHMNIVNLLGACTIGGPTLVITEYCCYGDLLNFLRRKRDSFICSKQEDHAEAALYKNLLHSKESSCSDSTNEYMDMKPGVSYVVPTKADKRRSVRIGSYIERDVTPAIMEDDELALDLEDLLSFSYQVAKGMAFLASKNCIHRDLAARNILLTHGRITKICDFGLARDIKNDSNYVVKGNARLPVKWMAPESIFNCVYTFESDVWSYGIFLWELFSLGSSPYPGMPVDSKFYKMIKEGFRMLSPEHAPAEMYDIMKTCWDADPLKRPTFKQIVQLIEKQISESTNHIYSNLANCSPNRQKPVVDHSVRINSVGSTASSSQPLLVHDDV

SMILES | IC50 [1] [nM] | other results
COc1cc2ncnc(N3CCN(C(=S)Nc4ccc(Cl)cc4)CC3)c2cc1OC | 790 | 
COc1cc2ncnc(N3CCN(C(=O)Nc4ccc(C(C)(C)C)cc4)CC3)c2cc1OC | 30 | 
COc1cc2ncnc(N3CCN(C(=S)NCC4(c5ccc(Cl)cc5)CC4)CC3)c2cc1OC | > 30000 | 
COc1cc2ncnc(N3CCN(C(=O)NS(=O)(=O)c4ccc(Cl)cc4)CC3)c2cc1OC | > 30000 | 
COc1cc2ncnc(N3CCN(C(=S)NCCc4cccnc4)CC3)c2cc1OC | 20100 | 
COc1cc2ncnc(N3CCN(C(=O)NCc4ccc(Br)cc4)CC3)c2cc1OC | 740 | 
COc1cc2ncnc(N3CCN(/C(=C/[N+](=O)[O-])NCc4ccc5c(c4)OCO5)CC3)c2cc1OC | > 30000 | 
COc1cc2ncnc(N3CCN(C(=S)NCc4ccc(Br)cc4)CC3)c2cc1OC | 30 | 
COc1cc2ncnc(N3CCN(C(=O)Oc4ccc([N+](=O)[O-])cc4)CC3)c2cc1OC | > 30000 | 
COc1cc2ncnc(N3CCN(C(=S)NCC4CCCCC4)CC3)c2cc1OC | > 10000 | 
COc1cc2ncnc(N3CCN(C(=S)Nc4cccnc4)CC3)c2cc1OC | 410 | 
COc1cc2ncnc(N3CCN(C(=O)NCc4ccc5c(c4)OCO5)CC3)c2cc1OC | 1870 | 
COc1ccc(CNC(=S)N2CCN(c3ncnc4cc(OC)c(OC)cc34)CC2)cc1OC | 2410 | 
COc1cc2ncnc(N3CCN(C(=O)NCc4ccsc4)CC3)c2cc1OC | > 30000 | 
COc1cc2ncnc(N3CCN(/C(S)=N\Cc4ccc(Oc5ccccc5)cc4)CC3)c2cc1OC | 960 | 
COc1cc2ncnc(N3CCN(C(=NC#N)NCc4ccc5c(c4)OCO5)CC3)c2cc1OC | 190 | 
COc1cc2ncnc(N3CCN(C(=S)NCc4ccccc4Cl)CC3)c2cc1OC | 980 | 
COc1cc2ncnc(N3CCN(C(=O)Nc4cncc(Cl)c4)CC3)c2cc1OC | 8230 | 
COc1cc2ncnc(N3CCN(C(=NC#N)NCc4ccc(C)cc4)CC3)c2cc1OC | 340 | 
COc1cc2ncnc(N3CCN(C(=O)NCCc4ccc(Cl)cc4)CC3)c2cc1OC | 5840 | 

SMILES | IC50 [1] [nM] | other results
COc1cc2ncnc(N3CCN(C(=S)NCc4ccc(Cl)cc4)CC3)c2cc1OC | 70 | concentration at 1 h [2]: 2400 ng/mL; concentration at 1 h [3]: < 100 ng/mL; concentration at 8 h [4]: < 100 ng/mL; concentration at 8 h [5]: 1300 ng/mL
COc1cc2ncnc(N3CCN(C(=S)NCCc4ccc(Cl)cc4)CC3)c2cc1OC | 1090 | 
COc1cc2ncnc(N3CCN(C(=NC#N)NCc4ccc(C(C)C)cc4)CC3)c2cc1OC | 1380 | 
COc1cc2ncnc(N3CCN(C(=S)NCc4ccc(C(C)(C)C)cc4)CC3)c2cc1OC | 160 | 
COc1cc2ncnc(N3CCN(C(=S)NCc4cccc(Cl)c4)CC3)c2cc1OC | 230 | 
COc1cc2ncnc(N3CCN(C(=O)NCc4ccc(C)cc4)CC3)c2cc1OC | 2940 | 
COc1cc2ncnc(N3CCN(C(=S)Nc4cncc(Cl)c4)CC3)c2cc1OC | 550 | 
COc1ccc(CNC(=O)N2CCN(c3ncnc4cc(OC)c(OC)cc34)CC2)cc1 | 3060 | concentration at 1 h [6]: 11600 ng/mL; concentration at 8 h [7]: 1400 ng/mL; concentration at 8 h [8]: 1900 ng/mL; concentration at 1 h [9]: 7300 ng/mL
COc1cc2ncnc(N3CCN(C(=O)Nc4ccncc4)CC3)c2cc1OC | 14100 | 
COc1cc2ncnc(N3CCN(C(=S)N[C@H](C)c4ccccc4)CC3)c2cc1OC | > 30000 | 
COc1cc2ncnc(N3CCN(C(=S)N[C@@H](C)c4ccccc4)CC3)c2cc1OC | 540 | 
COc1cc2ncnc(N3CCN(C(=S)NCc4ccc(C(C)C)cc4)CC3)c2cc1OC | 200 | 
COc1cc2ncnc(N3CCN(C(=O)Nc4ccc(Br)cc4)CC3)c2cc1OC | 530 | 
COc1cc2ncnc(N3CCN(C(=NC#N)NCc4cccc(Cl)c4)CC3)c2cc1OC | 23500 | 
COc1cc2ncnc(N3CCN(C(=O)NCc4ccc(C(C)(C)C)cc4)CC3)c2cc1OC | 110 | 
COc1cc2ncnc(N3CCN(C(=O)Nc4cccnc4)CC3)c2cc1OC | > 30000 | 
COc1cc2ncnc(N3CC(C)N(C(=O)Nc4ccc(Oc5ccccc5)cc4)CC3C)c2cc1OC (stereo not given) | > 30000 | 
COc1cc2ncnc(N3CCN(C(=S)Nc4ccccn4)CC3)c2cc1OC | > 30000 | 
COc1cc2ncnc(N3CCN(C(=O)N(C)c4ccc(Br)cc4)CC3)c2cc1OC | > 30000 | 
COc1cc2ncnc(N3CCN(C(=NC#N)NCc4ccc(Cl)cc4)CC3)c2cc1OC | 960 | 

SMILES | IC50 [1] [nM] | other results
COc1cc2ncnc(N3CCN(C(=O)NCc4ccc(Cl)cc4)CC3)c2cc1OC | 1270 | 
COc1cc2ncnc(N3CCN(C(NCc4ccc(Cl)cc4)=C(C#N)C#N)CC3)c2cc1OC | 5240 | 
COc1cc2ncnc(N3CCN(C(=O)Nc4cccs4)CC3)c2cc1OC | 410 | 
COc1cc2ncnc(N3CCN(C(=S)NCc4ccc(C)cc4)CC3)c2cc1OC | 30 | 
COc1cc2ncnc(N3CCN(C(=S)Nc4ccncc4)CC3)c2cc1OC | 980 | 
COc1cc2ncnc(N3CCN(C(=S)NC(=O)c4ccc(Cl)cc4)CC3)c2cc1OC | > 30000 | 
COc1cc2ncnc(N3CCN(C(=O)Nc4ccc(Oc5ccccc5)cc4)C(C)C3)c2cc1OC (stereo not given) | 80 | 
COc1cc2ncnc(N3CCN(C(=O)NCC(=O)c4ccc(Br)cc4)CC3)c2cc1OC | 140 | 
COc1cc2ncnc(N3CCN(C(=O)Nc4ccccn4)CC3)c2cc1OC | > 10000 | 
COc1cc2ncnc(N3CCN(C(=O)NCc4ccc(F)cc4)CC3)c2cc1OC | 9590 | 
COc1cc2ncnc(N3CCN(/C(S)=N\CC4CCCO4)CC3)c2cc1OC (stereo not given) | > 30000 | 
COc1cc2ncnc(N3CC(C)N(/C(S)=N\Cc4ccccc4)C(C)C3)c2cc1OC (stereo not given) | 640 | 
COc1cc2ncnc(N3CCN(C(=NC#N)NCc4ccccc4Cl)CC3)c2cc1OC | > 30000 | 
COc1cc2ncnc(N3CCN(C(=S)N(C)Cc4ccccc4)CC3)c2cc1OC | > 30000 | 
COc1cc2ncnc(N3CCN(C(=O)NCc4ccc(C(C)C)cc4)CC3)c2cc1OC | 550 | 
COc1cc2ncnc(N3CCN(/C(S)=N\Cc4cccnc4)CC3)c2cc1OC.Cl.Cl | 280 | solubility [10]: 2.2 µg/mL; concentration at 8 h [11]: < 100 ng/mL; concentration at 8 h [12]: < 100 ng/mL; concentration at 1 h [13]: 2600 ng/mL; logD [14]: 2.49; concentration at 1 h [15]: 2600 ng/mL; AUC [16]: 9840 ng·h/mL; Cmax [16]: 6980 ng/mL; Tmax [16]: 0.67 h; half-life [16]: 2.11 h
COc1cc2ncnc(N3CCN(C(=O)Nc4ccsc4)CC3)c2cc1OC.Cl |  | IC50 [17]: > 30 uM l-1; IC50 [18]: 7020 nM; IC50 (Protein kinase C (PKC)): > 30 uM l-1; IC50 [19]: > 30 uM l-1; IC50 [20]: 800 nM
COc1cc2ncnc(N3CCN(C(=O)Nc4ccc([N+](=O)[O-])cc4)CC3)c2cc1OC |  | logD [14]: 3.22
